In ChEMBL document CHEMBL4004831, “Naphthalene diimide-polyamine hybrids as antiproliferative agents: Focus on the architecture of the polyamine chains” (Eur J Med Chem, 2017):
pIC50: −log10 of the molar value. ≈ marks a conversion by molar mass, not a printed value. Calls of active or inactive are those of the source. The calls are words filed in the database; no cut-off is given here.

Columns and labels:
[1] = target: T1, DNA topoisomerase 2-alpha (Homo sapiens, UniProt P11388); assay: Poison activity at human topoisomerase-2alpha assessed as stabilization of DNA-enzyme cleavage complex at 0.5 to 100 uM using supercoiled pBR322 DNA as substrate after 1 hr by ethidium bromide staining based agarose gel electrophoresis
Method in brief: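 Cleavage-complex test: supercoiled pBR322 was exposed to compound (0.5–100) with 5 U human topoisomerase IIα for 1 h at 37 °C. Products were run on 1% agarose in TAE with 0.1% SDS (4.9 V/cm, 90 min) and stained with ethidium bromide, with nicked and linearized pBR322 as markers.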

[2] = test system: HL-60; assay: Growth inhibition of human HL60 cells incubated for 48 hrs by sulforhodamine B assay; format: functional; conditions: HL-60, 48 h
[3] = test system: HCT-15; assay: Growth inhibition of human HCT15 cells incubated for 48 hrs by sulforhodamine B assay; format: functional; conditions: HCT-15, 48 h
[4] = test system: CCRF-CEM; assay: Growth inhibition of human CCRF-CEM cells incubated for 48 hrs by sulforhodamine B assay; format: functional
[5] = test system: EKVX; assay: Growth inhibition of human EKVX cells incubated for 48 hrs by sulforhodamine B assay; format: functional
[6] = test system: Malme-3M; assay: Growth inhibition of human MALME-3M cells incubated for 48 hrs by sulforhodamine B assay; format: functional
[7] = test system: HT-29; assay: Growth inhibition of human HT-29 cells incubated for 48 hrs by sulforhodamine B assay; format: functional; conditions: HT-29, 48 h
[8] = test system: A549; assay: Growth inhibition of human A549/ATCC cells incubated for 48 hrs by sulforhodamine B assay; format: functional; conditions: A549, 48 h
[9] = target: Telomerase reverse transcriptase (Homo sapiens) (UniProt O14746); assay: Inhibition of telomerase activity in human HeLa cells using 5'AATCCGTCGAGCAGAGTT3' as substrate after 30 mins by Sybr green1 staining based TRAP-PCR method; format: cell-based
[10] = test system: Jurkat; assay: Cell cycle arrest in human Jurkat T cells assessed as accumulation at G0/G1 phase at 3.2 uM after 24 hrs by propidium iodide staining based flow cytometry (reference value: 62.7 to 68.6%); format: functional
[11] = test system: SF-539; assay: Growth inhibition of human SF539 cells incubated for 48 hrs by sulforhodamine B assay; format: functional; conditions: SF-539, 48 h
[12] = test system: K562; assay: Growth inhibition of human K562 cells incubated for 48 hrs by sulforhodamine B assay; format: functional; conditions: K562, 48 h
[13] = test system: UACC-62; assay: Growth inhibition of human UACC62 cells incubated for 48 hrs by sulforhodamine B assay; format: functional; conditions: UACC-62, 48 h
[14] = test system: Jurkat; assay: Induction of apoptosis in human Jurkat T cells assessed as caspase3 activation at 6.4 uM after 24 hrs by colorimetric assay relative to control; format: functional
Method in brief: (§1)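 Jurkat cells were treated 24 h (0–6.4), and 3×10^6 cells were washed in PBS and lysed 10 min on ice. Cleared lysate was incubated 2 h at 37 °C in the dark with 10 mM DTT buffer and DEVD-pNA substrate. Absorbance at 405 nm was read against a no-substrate blank and expressed as fold over untreated cells. Valinomycin for 1 h was the positive control; three experiments.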

[15] = target: T1, DNA topoisomerase 2-alpha; assay: Inhibition of human topoisomerase-2alpha-mediated relaxation of supercoiled pBR322 DNA after 1 hr by ethidium bromide staining based agarose gel electrophoresis
Method in brief: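 Supercoiled pBR322 was incubated with compound (0.5–100) and 1 U human topoisomerase IIα in enzyme buffer for 1 h at 37 °C. Reactions were stopped with Tris/EDTA/NaCl loading buffer (pH 8.0) and run on 1% agarose in TAE with 0.1% SDS (4.9 V/cm, 90 min), then stained with ethidium bromide. IC50 is the concentration reducing relaxation activity by 50%.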

[16] = test system: SNB-19; assay: Growth inhibition of human SNB19 cells incubated for 48 hrs by sulforhodamine B assay; format: functional; conditions: SNB-19, 48 h
[17] = test system: Jurkat; assay: Induction of apoptosis in human Jurkat T cells at 3.2 uM after 24 hrs by annexin V-phycoerythrin/7-AAD staining based flow cytometry (reference value: 5.8 to 6.6%); format: functional
[18] = test system: Jurkat; assay: Induction of apoptosis in human Jurkat T cells at 6.4 uM after 24 hrs by annexin V-phycoerythrin/7-AAD staining based flow cytometry (reference value: 5.8 to 6.6%); format: functional
[19] = test system: NCI-H522; assay: Growth inhibition of human NCI-H522 cells incubated for 48 hrs by sulforhodamine B assay; format: functional; conditions: NCI-H522, 48 h
[20] = test system: Jurkat; assay: Cell cycle arrest in human Jurkat T cells assessed as accumulation at G2/M phase at 3.2 uM after 24 hrs by propidium iodide staining based flow cytometry (reference value: 17.1 to 20.8%); format: functional
[21] = test system: MOLT-4; assay: Growth inhibition of human MOLT4 cells incubated for 48 hrs by sulforhodamine B assay; format: functional; conditions: MOLT-4, 48 h
[22] = test system: Jurkat; assay: Induction of apoptosis in human Jurkat T cells assessed as caspase3 activation at 1.6 uM after 24 hrs by colorimetric assay relative to control; format: functional; method in brief: as §1
[23] = test system: KM12; assay: Growth inhibition of human KM12 cells incubated for 48 hrs by sulforhodamine B assay; format: functional; conditions: KM12, 48 h
[24] = test system: NCI-H23; assay: Growth inhibition of human NCI-H23 cells incubated for 48 hrs by sulforhodamine B assay; format: functional; conditions: NCI-H23, 48 h
[25] = test system: HOP-62; assay: Growth inhibition of human HOP62 cells incubated for 48 hrs by sulforhodamine B assay; format: functional; conditions: HOP-62, 48 h
[26] = test system: SK-MEL-5; assay: Growth inhibition of human SK-MEL-5 cells incubated for 48 hrs by sulforhodamine B assay; format: functional; conditions: SK-MEL-5, 48 h
[27] = test system: Jurkat; assay: Induction of apoptosis in human Jurkat T cells assessed as PARP cleavage at 3.2 uM after 24 hrs by flow cytometry (reference value: 4.8%); format: functional
[28] = test system: Escherichia coli; assay: Binding affinity to Escherichia coli supercoiled pBR322 DNA assessed as DNA intercalation up to 100 uM by agarose gel electrophoresis
Method in brief: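 Supercoiled pBR322 mixed with ligand (0–100 µM) in 10 mM Tris, 50 mM KCl with no enzyme, then run on agarose gel. Shift in electrophoretic mobility was read as intercalation/binding.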

[29] = test system: Thermus aquaticus; assay: Inhibition of Thermus aquaticus DNA polymerase-mediated amplification of fragment of pBR322 by PCR
Method in brief: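 PCR amplification of a pBR322 fragment by Taq polymerase with increasing compound (0.25–40) for 25 cycles: 94 °C, 58 °C and 72 °C, 30 s each. Products were run on 2% agarose in 0.5X TBE (4.2 V/cm, 1.5 h) and stained with ethidium bromide. IC50 is the concentration halving activity; MIC is the lowest concentration that suppresses activity.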

[30] = test system: COLO 205; assay: Growth inhibition of human COLO205 cells incubated for 48 hrs by sulforhodamine B assay; format: functional; conditions: COLO 205, 48 h

T1 sequence (P11388 whole entry): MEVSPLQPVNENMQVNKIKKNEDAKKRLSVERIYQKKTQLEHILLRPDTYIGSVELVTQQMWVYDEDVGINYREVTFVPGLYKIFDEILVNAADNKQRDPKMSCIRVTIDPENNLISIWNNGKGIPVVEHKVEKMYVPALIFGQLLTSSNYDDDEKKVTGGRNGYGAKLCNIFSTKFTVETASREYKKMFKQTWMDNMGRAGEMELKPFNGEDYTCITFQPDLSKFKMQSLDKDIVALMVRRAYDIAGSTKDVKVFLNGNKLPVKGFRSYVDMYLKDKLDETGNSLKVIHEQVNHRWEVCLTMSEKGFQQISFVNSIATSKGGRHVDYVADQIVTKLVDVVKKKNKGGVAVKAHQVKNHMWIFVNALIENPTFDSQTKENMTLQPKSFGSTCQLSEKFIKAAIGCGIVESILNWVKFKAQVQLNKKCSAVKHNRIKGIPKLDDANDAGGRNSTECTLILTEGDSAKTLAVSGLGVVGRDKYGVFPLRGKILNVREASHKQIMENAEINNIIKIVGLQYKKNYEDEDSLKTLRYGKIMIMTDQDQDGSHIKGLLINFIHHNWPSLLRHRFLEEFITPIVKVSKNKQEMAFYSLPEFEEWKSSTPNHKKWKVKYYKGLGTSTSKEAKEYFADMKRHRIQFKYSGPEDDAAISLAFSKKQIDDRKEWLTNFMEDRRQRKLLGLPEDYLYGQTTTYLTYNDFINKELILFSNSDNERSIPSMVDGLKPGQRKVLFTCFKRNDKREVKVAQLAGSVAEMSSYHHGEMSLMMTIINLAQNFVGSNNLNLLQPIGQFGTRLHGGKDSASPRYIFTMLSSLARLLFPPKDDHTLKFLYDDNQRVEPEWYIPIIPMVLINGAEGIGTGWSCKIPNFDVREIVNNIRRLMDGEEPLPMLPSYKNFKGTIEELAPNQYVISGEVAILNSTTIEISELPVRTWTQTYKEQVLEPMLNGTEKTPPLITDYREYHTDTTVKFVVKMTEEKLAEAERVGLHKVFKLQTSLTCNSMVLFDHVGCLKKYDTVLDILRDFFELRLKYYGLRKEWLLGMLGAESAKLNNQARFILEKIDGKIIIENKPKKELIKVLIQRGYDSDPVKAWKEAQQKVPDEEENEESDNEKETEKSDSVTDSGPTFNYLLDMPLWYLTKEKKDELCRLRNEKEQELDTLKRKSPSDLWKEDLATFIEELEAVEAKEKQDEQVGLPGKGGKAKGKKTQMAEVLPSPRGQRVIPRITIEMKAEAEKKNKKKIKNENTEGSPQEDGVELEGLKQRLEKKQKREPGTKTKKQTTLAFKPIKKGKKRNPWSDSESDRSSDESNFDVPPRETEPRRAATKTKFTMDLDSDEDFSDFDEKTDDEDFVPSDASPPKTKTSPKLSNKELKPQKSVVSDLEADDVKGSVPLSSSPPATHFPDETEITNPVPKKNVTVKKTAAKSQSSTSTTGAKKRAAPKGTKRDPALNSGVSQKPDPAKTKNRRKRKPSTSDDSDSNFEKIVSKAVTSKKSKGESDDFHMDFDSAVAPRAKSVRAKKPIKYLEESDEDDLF
Telomerase reverse transcriptase (Homo sapiens), sequence (O14746 whole entry): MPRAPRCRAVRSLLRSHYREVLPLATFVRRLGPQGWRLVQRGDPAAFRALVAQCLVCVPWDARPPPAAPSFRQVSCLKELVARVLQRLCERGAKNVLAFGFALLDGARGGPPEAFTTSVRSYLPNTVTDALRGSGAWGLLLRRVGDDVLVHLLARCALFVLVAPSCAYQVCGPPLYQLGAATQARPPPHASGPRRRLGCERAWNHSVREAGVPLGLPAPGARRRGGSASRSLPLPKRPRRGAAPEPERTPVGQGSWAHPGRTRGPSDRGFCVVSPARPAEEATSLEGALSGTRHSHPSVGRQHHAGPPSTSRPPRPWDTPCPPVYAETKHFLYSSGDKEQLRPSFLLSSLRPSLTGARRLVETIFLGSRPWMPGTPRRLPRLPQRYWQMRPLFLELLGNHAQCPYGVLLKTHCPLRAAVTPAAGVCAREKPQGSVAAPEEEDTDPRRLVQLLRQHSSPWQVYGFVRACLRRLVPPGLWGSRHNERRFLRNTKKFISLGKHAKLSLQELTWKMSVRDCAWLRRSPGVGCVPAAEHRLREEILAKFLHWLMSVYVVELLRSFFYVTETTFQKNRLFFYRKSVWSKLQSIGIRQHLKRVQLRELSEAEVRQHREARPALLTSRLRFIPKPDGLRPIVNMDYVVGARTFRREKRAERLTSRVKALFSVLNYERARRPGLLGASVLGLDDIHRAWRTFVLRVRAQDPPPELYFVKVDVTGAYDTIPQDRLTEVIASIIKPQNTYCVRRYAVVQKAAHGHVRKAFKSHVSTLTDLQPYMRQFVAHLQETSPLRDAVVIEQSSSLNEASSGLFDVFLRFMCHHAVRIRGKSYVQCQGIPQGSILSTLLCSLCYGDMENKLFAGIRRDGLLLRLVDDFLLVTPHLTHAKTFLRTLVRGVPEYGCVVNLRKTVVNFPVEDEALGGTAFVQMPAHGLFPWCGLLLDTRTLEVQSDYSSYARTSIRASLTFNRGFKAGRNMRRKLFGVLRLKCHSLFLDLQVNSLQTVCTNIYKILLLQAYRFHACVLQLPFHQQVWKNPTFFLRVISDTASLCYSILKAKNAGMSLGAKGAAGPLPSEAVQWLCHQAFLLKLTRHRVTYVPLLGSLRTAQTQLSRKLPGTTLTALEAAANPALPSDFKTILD

COc1ccccc1CNCCCN1C(=O)c2ccc3c4c(ccc(c24)C1=O)C(=O)N(CCCNCCCCN)C3=O
Activity [1]: inactive | GI50 [2]: 216 nM | GI50 [3]: 165 nM | GI50 [4]: 275 nM | GI50 [5]: 866 nM | GI50 [6]: 174 nM | GI50 [7]: 188 nM | GI50 [8]: 258 nM | inhibition [9]: inactive | Activity [10]: 59.7% | GI50 [11]: 280 nM | GI50 [12]: 281 nM | GI50 [13]: 175 nM | fold change (FC) [14]: 5.6 | pIC50 [15]: 5.09 | GI50 [16]: 292 nM | Activity [17]: 17.9% | Activity [18]: 22.2% | GI50 [19]: 172 nM | Activity [20]: 20.8% | GI50 [21]: 302 nM | fold change (FC) [22]: 2.6 | GI50 [23]: 324 nM | GI50 [24]: 193 nM | GI50 [25]: 290 nM | GI50 [26]: 153 nM | Activity [27]: 16.6% | Activity [28]: Active | MIC [29]: 0.5 µM (≈ 0.286 µg/mL) | GI50 [30]: 110 nM
